# According to ChEMBL document CHEMBL1126873, “Inhibitors of acyl-Coa:cholesterol acyltransferase. 4. A novel series of urea ACAT inhibitors as potential hypocholesterolemic agents” (J Med Chem, 1993):
# pIC50: −log10 of the molar value.
# Target: O-acyltransferase (Oryctolagus cuniculus, UniProt G1SFD9)
# Experiment: In vitro inhibition of Acyl coenzyme A:cholesterol acyltransferase using intestinal microsomes isolated from cholesterol fed rabbits
# Parameters: species or system Intestine
# Chain of O-acyltransferase (G1SFD9 1-524): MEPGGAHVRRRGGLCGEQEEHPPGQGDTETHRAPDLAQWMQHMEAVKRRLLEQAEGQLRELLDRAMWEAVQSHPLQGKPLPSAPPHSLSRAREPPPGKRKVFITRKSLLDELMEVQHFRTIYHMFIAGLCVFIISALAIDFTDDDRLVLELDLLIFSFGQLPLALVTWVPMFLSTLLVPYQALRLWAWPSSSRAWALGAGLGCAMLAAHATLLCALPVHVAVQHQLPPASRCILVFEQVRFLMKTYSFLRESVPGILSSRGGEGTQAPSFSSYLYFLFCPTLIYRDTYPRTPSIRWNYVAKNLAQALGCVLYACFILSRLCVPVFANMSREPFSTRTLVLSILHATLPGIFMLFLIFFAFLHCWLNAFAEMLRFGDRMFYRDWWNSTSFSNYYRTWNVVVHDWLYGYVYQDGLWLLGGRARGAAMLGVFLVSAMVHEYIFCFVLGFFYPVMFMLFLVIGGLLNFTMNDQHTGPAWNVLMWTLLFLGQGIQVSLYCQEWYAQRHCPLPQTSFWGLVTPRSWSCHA
row,SMILES,pIC50
1,CCc1cccc(C(C)C)c1NC(=O)NCC1(c2ccccc2)CCCC1,7.60
2,CCCCCC(CCCCC)(CNC(=O)Nc1c(C(C)C)cccc1C(C)C)c1ccccc1,7.59
3,CC(C)c1cccc(C(C)C)c1NC(=O)NCCC(c1ccccc1)c1ccccc1,6.85
4,CC(C)c1cccc(C(C)C)c1NC(=O)NCc1ccccc1,6.44
5,CC(C)c1cccc(C(C)C)c1NC(=O)NCC1(c2ccccc2)CCCC1,7.77
6,CC(C)c1cccc(C(C)C)c1NC(=O)Nc1ccccc1,6.04
7,O=C(NCC1(c2ccccc2)CCCC1)Nc1c(F)cc(F)cc1F,6.06
8,CCCCCCC(CCCCCC)(CNC(=O)Nc1c(C(C)C)cccc1C(C)C)c1ccccc1,6.92
9,Cc1cccc(C(C)(C)C)c1NC(=O)NCC1(c2ccccc2)CCCCC1,7.27
10,CC(C)c1cccc(C(C)C)c1NC(=O)NCC1(c2ccsc2)CCCC1,7.74
11,CN(C)c1cccc(N(C)C)c1NC(=O)NCC1(c2ccccc2)CCCC1,6.96
12,CC(C)c1cccc(C(C)C)c1NC(=O)NCCc1ccc2ccccc2c1,7.41
13,CC(C)c1cccc(C(C)C)c1NC(=NC#N)NCC1(c2ccccc2)CCCC1,5.00
14,CCCCC(CCCC)(CNC(=O)Nc1c(C(C)C)cccc1C(C)C)c1ccccc1,7.52
15,CC(C)c1cccc(C(C)C)c1NC(=O)NC1CC1c1ccccc1 (configuration not stated),5.70
16,CC(C)c1cccc(C(C)C)c1NC(=O)NC(Cc1ccccc1)c1ccccc1 (configuration not stated),7.51
17,CCC(CC)(CNC(=O)Nc1c(C(C)C)cccc1C(C)C)c1ccccc1,7.77
18,CC(C)c1cccc(C(C)C)c1NC(=O)NCC1(c2cccnc2)CCCC1,7.01
19,CC(C)c1cccc(C(C)C)c1NC(=O)NCC(C)(C)c1ccccc1,7.59
20,CC(C)c1cccc(C(C)C)c1NC(=O)NCC1(c2cccc3ccccc23)CCCC1,7.47
21,CC(C)c1cccc(C(C)C)c1NC(=O)NCC1(c2ccccc2)CCC1,7.55
22,CC(C)c1cccc(C(C)C)c1NC(=O)NC1CCCc2ccccc21 (configuration not stated),6.07
23,CC(C)c1cccc(C(C)C)c1NC(=S)NCC1(c2ccccc2)CCCC1,5.63

row,SMILES,pIC50
1,CC(C)c1cccc(C(C)C)c1NC(=O)NC(=O)C1(c2ccccc2)CCCC1,6.80
2,CC(C)c1cccc(C(C)C)c1N=C(N)NCC1(c2ccccc2)CCCC1,4.92
3,COc1cc(OC)c(NC(=O)NCC2(c3ccccc3)CCCC2)c(OC)c1,5.85
4,CC(C)c1cccc(C(C)C)c1NC(=O)NCC1c2ccccc2-c2ccccc21,7.57
5,CC(C)c1cccc(C(C)C)c1NC(=O)NC(C)(C)Cc1ccccc1,7.11
6,CC(C)c1cccc(C(C)C)c1NC(=O)NCCc1cccc2ccccc12,7.39
7,CC(C)c1cccc(C(C)C)c1NS(=O)(=O)NCC1(c2ccccc2)CCCC1,6.74
8,CC(C)c1cccc(C(C)C)c1NC(=O)NCC1(c2ccc3ccccc3c2)CCCC1,6.59
9,CCc1cccc(CC)c1NC(=O)NCC1(c2ccccc2)CCCC1,7.25
10,CC(C)c1cccc(C(C)C)c1OC(=O)NCC1(c2ccccc2)CCCC1,7.31
11,CC(C)c1cccc(C(C)C)c1NC(=O)NCC1(c2ccccc2)CC1,7.74
12,CCCC(CCC)(CNC(=O)Nc1c(C(C)C)cccc1C(C)C)c1ccccc1,7.52
13,Cc1cc(C)c(NC(=O)NCC2(c3ccccc3)CCCC2)c(C)c1,5.48
14,CC(C)c1cccc(C(C)C)c1NC(=O)NCCc1ccccc1,7.06
15,CC(C)c1cccc(C(C)C)c1NC(=O)NC1(c2ccccc2)CCCC1,7.19
16,CCOC(=O)c1ccc(NC(=O)NCC2(c3ccccc3)CCCCC2)cc1,5.21
17,CC(C)c1cccc(C(C)C)c1NC(=O)NCC1(c2cccs2)CCCC1,7.92
18,CC(C)c1cccc(C(C)C)c1NC(=O)NCCCc1ccccc1,6.72
19,Cc1cccc(C(C)C)c1NC(=O)NCC1(c2ccccc2)CCCC1,7.80
20,CC(C)c1cccc(C(C)C)c1NC(=O)NCC1(c2ccccc2)CCCCC1,7.68
21,CC(C)c1cccc(C(C)C)c1NC(=O)NCC(c1ccccc1)C(C)(C)C (configuration not stated),6.80
22,Cc1cccc(C(C)(C)C)c1NC(=O)NCC1(c2ccccc2)CCCC1,7.74

# Results, then the molecule that gave them:
row,pIC50,SMILES
1,5.64,O=C(NCC1(c2ccccc2)CCCCC1)Nc1ccccc1
2,7.29,CCc1cccc(CC)c1NC(=O)NCC1(c2ccccc2)CCCCC1
3,5.89,O=C(NCC1(c2ccccc2)CCCC1)Nc1ccc(F)cc1F
4,6.33,Cc1ccc(C)c(NC(=O)NCC2(c3ccccc3)CCCCC2)c1
5,5.60,COc1cccc(NC(=O)NCC2(c3ccccc3)CCCCC2)c1
6,7.70,CCc1cccc(C(C)C)c1NC(=O)NCC1(c2ccccc2)CCCCC1
7,6.57,COc1ccccc1NC(=O)NCC1(c2ccccc2)CCCCC1
8,6.92,Cc1cccc(C)c1NC(=O)NCC1(c2ccccc2)CCCCC1
9,6.70,O=C(NCC1(c2ccccc2)CCCCC1)Nc1ccccc1C(F)(F)F
10,5.31,COc1ccc(NC(=O)NCC2(c3ccccc3)CCCCC2)cc1
11,5.89,O=C(NCC1(c2ccccc2)CCCCC1)Nc1cccc(Cl)c1Cl
12,5.42,O=C(NCC1(c2ccccc2)CCCCC1)Nc1ccc(Cl)c(Cl)c1
13,5.82,CC(C)c1ccc(NC(=O)NCC2(c3ccccc3)CCCCC2)cc1
14,5.64,O=C(NCC1(c2ccccc2)CCCCC1)Nc1ccc(I)cc1
15,5.26,Cc1ccc(NC(=O)NCC2(c3ccccc3)CCCCC2)c(C)c1
16,6.19,Cc1ccccc1NC(=O)NCC1(c2ccccc2)CCCCC1
17,6.62,O=C(NCC1(c2ccccc2)CCCC1)Nc1c(Cl)cccc1Cl
18,6.02,O=C(NCC1(c2ccccc2)CCCC1)Nc1c(Cl)cc(Cl)cc1Cl
19,5.57,O=C(NCC1(c2ccccc2)CCCCC1)Nc1cc(Cl)ccc1Cl
20,5.66,O=C(NCC1(c2ccccc2)CCCCC1)Nc1ccc(Cl)cc1
21,7.24,Cc1cccc(C(C)C)c1NC(=O)NCC1(c2ccccc2)CCCCC1
22,6.41,CC(C)c1ccccc1NC(=O)NCC1(c2ccccc2)CCCCC1
23,5.35,Cc1ccc(NC(=O)NCC2(c3ccccc3)CCCCC2)cc1
24,5.38,CCOC(=O)c1ccccc1NC(=O)NCC1(c2ccccc2)CCCCC1
25,5.55,Cc1cccc(NC(=O)NCC2(c3ccccc3)CCCCC2)c1
26,6.72,Cc1cccc(C)c1NC(=O)NCC1(c2ccccc2)CCCC1

# Organism: Rattus norvegicus
# Experiment: Percent change in total cholesterol (TC) in cholic acid, cholesterol and peanut oil fed rats
# Type: functional
# In short: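 Rats fed a diet of cholic acid (0.3%), cholesterol (1.5%) and peanut oil (5.5%) received each compound in the diet at 0.05% for one week. Plasma total cholesterol was measured and expressed as percent change from control. Significance versus control was tested.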
row,SMILES,Change
1,CCc1cccc(CC)c1NC(=O)NCC1(c2ccccc2)CCCCC1,-60%
2,CCc1cccc(C(C)C)c1NC(=O)NCC1(c2ccccc2)CCCC1,-59%
3,CCc1cccc(C(C)C)c1NC(=O)NCC1(c2ccccc2)CCCCC1,-70%
4,Cc1cccc(C)c1NC(=O)NCC1(c2ccccc2)CCCCC1,-44%
5,CC(C)c1cccc(C(C)C)c1NC(=O)NCC1(c2ccccc2)CCCC1,-73%
6,Cc1cccc(C(C)(C)C)c1NC(=O)NCC1(c2ccccc2)CCCCC1,-51%
7,Cc1cccc(C(C)C)c1NC(=O)NCC1(c2ccccc2)CCCCC1,-56%
8,CCc1cccc(CC)c1NC(=O)NCC1(c2ccccc2)CCCC1,-63%
9,Cc1cccc(C(C)C)c1NC(=O)NCC1(c2ccccc2)CCCC1,-65%
10,CC(C)c1cccc(C(C)C)c1NC(=O)NCC1(c2ccccc2)CCCCC1,-73%
11,Cc1cccc(C(C)(C)C)c1NC(=O)NCC1(c2ccccc2)CCCC1,-61%
